Assay results reported in ChEMBL document CHEMBL3044892, “Primary study on mode of action for macrocyclic fungicide candidates (7B3, D1) against Rhizoctonia solani Kuhn” (J Agric Food Chem, 2010).
Values after ≈ are worked out from the molar mass of the structure shown. Active and inactive are the calls of the source. The calls are words filed in the database; no cut-off is given here.

Legend:
[1] = test system: Rhizoctonia solani; experiment: Fungicidal activity against Rhizoctonia solani assessed as inhibition of intact mycelia respiration at 10 ug/mL by […]; format: functional
In short: (§1)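 Intact R. solani mycelia from 5-day PD shake culture (25 C, 150 rpm), washed, resuspended at 50 mg fresh weight mL-1 in 0.1 M phosphate buffer pH 7.2 with 2% glucose; treated with 10 or 100 μg mL-1; O2 uptake by oxygraph at 25 C before and after addition; inhibition = (R0-R1)/R0 × 100; n = 3.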

[2] = test system: Rhizoctonia solani; experiment: Fungicidal activity against Rhizoctonia solani assessed as induction of electrolyte leakage from hyphae at 50 ug/mL by cell membrane permeability assay; format: functional, organism-based
[3] = test system: Rhizoctonia solani; experiment: Fungicidal activity against Rhizoctonia solani assessed as inhibition of intact mycelia respiration at 100 ug/mL by […]; format: functional; in short: as §1
[4] = test system: Rhizoctonia solani; experiment: Fungicidal activity against Rhizoctonia solani assessed as disorganized organelles and decreased in the hyphae cytoplasm at 50 ug/mL by Transmission electron micrography; format: functional, organism-based
In short: (§2)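 R. solani grown 3 days on PDA with 0 or 50 μg mL-1 test compound; 5 mm hyphal tips from colony margin fixed in 4% glutaraldehyde at 4 C, then 1% osmium tetroxide, acetone-dehydrated, Epon-embedded; thin sections double-stained with uranyl acetate and lead citrate, examined by TEM versus untreated control.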

[5] = test system: Rhizoctonia solani; experiment: Fungicidal activity against Rhizoctonia solani assessed as thicker hyphae and abnormally thickened walls of the septa at 50 ug/mL by Transmission electron micrography; format: functional, organism-based; in short: as §2
[6] = test system: Rhizoctonia solani; experiment: Fungicidal activity against Rhizoctonia solani assessed as reduction in mycelia growth at 50 ug/mL; format: functional, organism-based
[7] = test system: Rhizoctonia solani; experiment: Fungicidal activity against Rhizoctonia solani assessed as mycelia rough surface and formed irregular ramification or abnormal configuration at 50 ug/mL by scanning electron micrography; format: functional, organism-based
In short: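 Hyphal tips (5 mm) cut from margins of R. solani colonies grown 3 days on PDA containing 0 or 50 μg mL-1 compound; glutaraldehyde (4%, 4 C) and osmium tetroxide fixation, graded acetone dehydration, critical-point drying, gold coating; imaged by SEM at 18-20 kV accelerating voltage.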

[8] = test system: Botrytis cinerea; experiment: Fungicidal activity against Botryotinia fuckeliana by mycelium growth rate test; format: functional, organism-based
[9] = test system: Phyllosticta; experiment: Fungicidal activity against Phyllospicpa physaleos Sacc., by mycelium growth rate test; format: functional, organism-based
[10] = test system: Rhizoctonia solani; experiment: Fungicidal activity against Rhizoctonia solani by mycelium growth rate test; format: functional, organism-based
[11] = test system: Alternaria kikuchiana; experiment: Fungicidal activity against Alternaria kikuchiana by mycelium growth rate test; format: functional, organism-based
[12] = test system: Rhizoctonia solani; experiment: Fungicidal activity against Rhizoctonia solani assessed as prevention in cotton at 140 g/ha by field efficacy trail; format: functional
[13] = test system: Rhizoctonia solani; experiment: Fungicidal activity against Rhizoctonia solani assessed as disappearance of septal pore caps at 50 ug/mL by Transmission electron micrography; format: functional, organism-based; in short: as §2
[14] = test system: Alternaria kikuchiana; experiment: Fungicidal activity against Alternaria kikuchiana Tanaka assessed as inhibition rate; format: functional
[15] = test system: Sclerotinia sclerotiorum; experiment: Fungicidal activity against Sclerotinia sclerotiorum assessed as inhibition rate; format: functional
[16] = test system: Verticillium dahliae; experiment: Fungicidal activity against Verticillium dahliae assessed as inhibition rate; format: functional
[17] = test system: Colletotrichum orbiculare; experiment: Fungicidal activity against Colletotrichum orbiculare assessed as inhibition rate; format: functional
[18] = test system: Rhizoctonia solani; experiment: Fungicidal activity against Rhizoctonia solani assessed as inhibition rate; format: functional
[19] = test system: Fulvia fulva; experiment: Fungicidal activity against Passalora fulva Cooke Ciferri assessed as inhibition rate; format: functional

Structure (SMILES)	inhibition at 10 µg/mL [1] [%]	inhibition at 100 µg/mL [3] [%]	inhibition [4]	Activity [5]	inhibition [6]	inhibition [7]	further results
CO/C=C(/C(=O)OC)c1ccccc1Oc1cc(Oc2ccccc2C#N)ncn1 [AZOXYSTROBIN]	84.9	–	–	–	–	–	–
CC(C)(C)C(=O)C(Oc1ccc(Cl)cc1)n1cncn1 (stereo unspecified)	–	–	–	–	–	–	Activity [2]: inactive
CCCO/N=C1\CCCCCCCCCCC(=O)NCCC1	3.39	12.1	Active	Active	Active	Active	EC50 [8]: 8.6 µg/mL (≈ 27.7 µM); EC50 [9]: 1.9 µg/mL (≈ 6.12 µM); EC50 [10]: 4.6 µg/mL (≈ 14.8 µM); EC50 [11]: 1.2 µg/mL (≈ 3.86 µM); Activity [12]: 64%
F[B-](F)(F)F.O=C1CCCCCCCCCCC[NH2+]CCO1	1.67	3	Active	Active	Active	Active	Activity [13]: Active; inhibition (INH) [14]: 85.7%; inhibition (INH) [15]: 85.7%; inhibition (INH) [16]: 86.9%; inhibition (INH) [17]: 73.2%; inhibition (INH) [18]: 96%; inhibition (INH) [19]: 89.3%
